Data reported in the RNAGym collection of RNA variant scans (doi:10.1126/science.aae0568).
This sample holds only a part of the variants without activity.

B1: tRNA (parent)
chain: GUUCCGUUGGCGUAAUGGUAACGCGUCUCCCUCCUAAGGAGAAGACUGCGGGUUCGAGUCCCGUACGGAACG

Variants of: B1
Experiment: yeast fitness relative to wild type (ratio to wild type); higher = fitter; tRNA-Arg(CCU), competitive growth, 37 C, YPD
Procedure, shortened: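 Genotype frequency changes were the basis for Darwinian fitness relative to wild type. The frequencies came from 100-nucleotide paired-end sequencing of gene amplicons from the start population and each end population of pooled yeast strains with tRNA-Arg(CCU) gene variants at the native locus. Competition ran in YPD at 37°C for 24 hours in six replicates, genotypes needed ≥ 100 starting reads, and estimates < 0.5 were set to 0.5.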

Variant | yeast fitness
A21G C34U | 0.701
C5G U28G G58C C62U G63C U64G | 0.628
U2C G17C G23C G25C U35A A42U A70G | ≤ 0.5
A14G U26C A37G | ≤ 0.5
U8C C27G G44A | ≤ 0.5
C5G G6A C29U C33G G38A G67U | ≤ 0.5
C5A A20U C27A A42G A43G A57C G67C | 0.565
G6C C11U A65U | 0.578
U2G C27G C66U | ≤ 0.5
G39A C49U A57U | 0.562
U3A C4A A20C C29A | ≤ 0.5
G12A A36U G63A | ≤ 0.5
C61A C66U | 0.691
C5U A43U | 0.918
U8A A15G C27A U47G G68U | ≤ 0.5
A40C A69C | 0.765
A42G A43G C49U | 0.556
C11U C55G G67A | ≤ 0.5
A21U C24A | 0.578
G23A C30U C66U | ≤ 0.5
U3G U8C G58A | 0.763
U13C A15C C46G | ≤ 0.5
C27G C33U A69C | 0.544
C24G C33U A43G U47A | 0.682

Variant | yeast fitness
C4A U8C A15C C31U G48C A65C | 0.608
G23A A36G C55G | 0.578
U7A A21C U54C | ≤ 0.5
G6A G23C C61U | ≤ 0.5
G12C G18C G58C | ≤ 0.5
C33U A40C C60G | ≤ 0.5
G6C G63C | 0.689
C27U C33A A40C | 0.574
C5U U8A U59G | ≤ 0.5
G6C A15U G23C C31G G41C G48C G67C | ≤ 0.5
U8G A21C U64A | 0.516
C33U C34A A36G A42U | 0.73
U64G A65U | 0.648
C11A C61U A65G G67C | ≤ 0.5
G23C U64A | 0.564
G12A C22A C24A A36U U53A | ≤ 0.5
C24G C33U A37U G38A | ≤ 0.5
C5G U13C C46U | 0.547
G39C U54G A70C | 0.564
G38A G63A | 0.897
A15C C49U U54C C55G | 0.64
C5U U16A A42U | 0.666
A21G G23A C31U | 0.528
A37U U53G | 0.538

Variant | yeast fitness
C5G C49U G58C | 0.622
C24U C34U | 0.688
U19G A20C U26C G41A C62G | ≤ 0.5
A36G G41A C60G A65G | ≤ 0.5
G6C U8C C11U G39C C55A | ≤ 0.5
G9C U13A G25A A40C A57C C61A G67A | 0.553
C5G G18C C31A | ≤ 0.5
A15C U16C A65G | ≤ 0.5
C22G C31G C62U A70U | ≤ 0.5
G68U | 1.02
G25C G58C | 1
U19C C33A | 0.636
G9A U16C C29G U53A | ≤ 0.5
G12C U26C A43C | 0.741
C30A C31G U32A C60U | ≤ 0.5
U3A C5U A21G A43C | 0.526
G9A A36G A43G | 0.748
G41A U47C C61G C62U | ≤ 0.5
C30G G39C G44A | ≤ 0.5
G6A U13G G48A G50A U54A | ≤ 0.5
C24G G39C C61U C66U | ≤ 0.5
C4U C5G G48C | 0.655
U3G U64G | 0.716
C22U U26C A37C G41C | ≤ 0.5

Variant | yeast fitness
C5G G10C A43U C62A | ≤ 0.5
A21G A43C C60G G68C | ≤ 0.5
A43G C61A | 0.616
A14U C24A C30U A37G | ≤ 0.5
C5A U28G A65U | ≤ 0.5
U8C A45G C49A | 0.574
A14G G44A C46A G52A C66U | ≤ 0.5
G23C C30G C49U A65C | ≤ 0.5
C22G C24G C27G | 0.766
U3C C31U A69U | 0.782
G10C G12U C33U U35G | ≤ 0.5
C5U U13A A70U | 0.737
C4G C5A C11U G18C C46G | ≤ 0.5
C30U C31U A36C | ≤ 0.5
G56C A65G | 0.606
G6C A14U | 0.607
U3A C46G U47C | 0.675
U3A C61U G67A | 0.562
C4G U7A G10C A20C G67U | 0.527
C5U G17U A70U | ≤ 0.5
G10C C11U C30G G48A U54A | 0.693
C4U C29A G52C C55A C61A G68U | ≤ 0.5
C22U C61A C62U | 0.586
C11A A36G | 0.646

Variant | yeast fitness
G9C G12A C61G | ≤ 0.5
U7A A14G A15C A36G A40U C46A G52C A70U | 0.649
U19G C22U C31U A40U A65C G68A | ≤ 0.5
C4G U7A G10C A20C C46G | ≤ 0.5
U13A U59A U64A A70C | 0.511
G41A U47C C62U | ≤ 0.5
C11A C27G C55A C61G | ≤ 0.5
A21C U64G A69G | 0.504
U2G A15C U47G A69C | ≤ 0.5
C31U G48A C61G C62A | 0.602
C11U A43C G56A | 0.692
G6C C27U | 0.933
C11G U13G C30U A37G A40U A57U | ≤ 0.5
C55A C60U | 0.525
U3G U13C A14U C29A A69C | 0.562
A20C G51C | 0.541
A14U A20C C24U | ≤ 0.5
U7C C31U A70U | 0.658
G6A C66G | 0.683
A14U U35A A43C | ≤ 0.5
U28C C55U A57C | ≤ 0.5
A20U C31U | 0.926
U13C C22U G38C | ≤ 0.5
U2G C33A | 0.632

Variant | yeast fitness
U3C G9A G68A | 0.843
G6C U7C G12A C24U C29G G50C C66U | ≤ 0.5
A14U C27G G52A G63C | ≤ 0.5
C24U C31U | 0.96
C34G U54C | 0.569
C34A G38C A43U | 0.588
C24U A37G C49G | ≤ 0.5
C5U G10A C27G | ≤ 0.5
C5G U13A C22G C29G A40U U54C C61G | 0.588
C11G C49U C66U | ≤ 0.5
C31A G56C A57G C62U | ≤ 0.5
C4G C11A C30G C60A | ≤ 0.5
U3C C46U U64C | 0.802
C27U C33G A43G U53C A57G C61U C62U A70G | ≤ 0.5
C27U C30G A40G G51C | ≤ 0.5
C22G G25A C61U | 0.647
C11U A15G A21G C34U G44A C61A A70C | ≤ 0.5
C4G G6A A69U | 0.667
G18A G50C G58C C60U C66G | ≤ 0.5
A14U A40C A57C C60U | ≤ 0.5
G41C G48A C66A | 0.583
G38A G39A | 0.637
C30G C49A U53C C66G | 0.513
C4G C61G G63C A70G | 0.516

Variant | yeast fitness
U7C U26A U54C | ≤ 0.5
U2A C33U A37C | 0.532
U19C A21G U26G G39C C46A A70C | ≤ 0.5
U2G C4A A37U C62G | ≤ 0.5
C29G G56A | 0.632
U2C A15G G44A G50C A70G | ≤ 0.5
C4A G44A C46U U53C C62U | ≤ 0.5
A37U G44A | 0.602
G6A C11A C66A | ≤ 0.5
U32G G38A | 0.586
C4G A40U A42C C61G | ≤ 0.5
U47G G68U | 0.568
G9C A37G C55G C60G | 0.524
C24U A45G A65G | 0.757
C5U A14G G68C | 0.57
A14U A15G A65G | ≤ 0.5
C24U C29G C33U A57G | ≤ 0.5
C31G G52A | 0.755
G52A U54C | 0.589
U16C C49A G63A | ≤ 0.5
C5G A57G | 0.882
U2C U28A U54C | 0.543
C24U C30G | 0.836
